Screens deposited in PubChem by several laboratories.
A selection: hits, their analogues and other compounds. The true share with any hit is near 4.1%.
KCNQ1 pot – potentiators or activators of KCNQ1 channel, primary screen, cell-based, thallium flux, high-throughput; Potassium voltage-gated channel subfamily KQT member 1 (Homo sapiens), P51787; CHO-K1 KCNQ1, thallium flux FluxOR fluorescence; stronger effect = higher value; B-score at 10 µM; hit rate 0.35% among 310,000; AID 2648, 2010;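 active means fluorescence ratio B-score, a plate-corrected score, at least three library SD, with initial intensity B-score within 5 SD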
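Assay system: stable KCNQ1 CHO-K1 line; medium: assay buffer, equal DMSO in all wells; timing: 90 min dye loading and 20 min compound exposure, both at room temperature; technique: kinetic FluxOR thallium fluorescence, 10-s 1-Hz baseline, 110-s post-stimulus read; read-out basis: B score of baseline-normalized fluorescence ratio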
Cl transport mod – KCC2 cotransporter modulators, thallium flux, primary screen, cell-based, HEK293 KCC2, FluoZin-2 fluorescence, MLSMR; hit rate 2.2% among 190,000; Solute carrier family 12 member 5 (Homo sapiens), Q9H2X9; KCC2 cells, thallium flux FluoZin-2 fluorescence; AID 1456, 2008; B-score of Tl+ flux slope (higher = more flux/activation; lower = inhibition) at 10 µM;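 active means thallium flux slope and its plate-corrected score both differing from the plate sample mean at a set confidence after two filtering rounds, in either direction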;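 further: slope of fluorescence scaled to starting intensity during 10 to 20 s after thallium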
KCNK3 block – human KCNK3 channel inhibitors, primary screen, CHO cells, FluxOR thallium flux, B-score | Potassium channel subfamily K member 3 (Homo sapiens), O14649 | FluxOR fluorescence; stronger effect = lower value | B-score at 10 µM | hit rate 0.84% among 340,000 | AID 602410, 2012;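 active means B-score under library mean minus 4 SD, starting fluorescence ratio at most library mean plus 5 SD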;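 further: more negative B-score means stronger inhibition of thallium flux through KCNK3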
hERG protect – hERG rescue from dofetilide block, primary screen, cell-based, CHO-hERG, FluxOR thallium flux, dofetilide IC70; dofetilide IC70 present; Voltage-gated inwardly rectifying potassium channel KCNH2 (Homo sapiens), Q12809; hit rate 0.51% among 310,000; activation (rescue from dofetilide block), less the hit threshold, % at 10 µM;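 active means activation above the mean of controls blocked by dofetilide plus 5 SD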;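 further: thallium influx through hERG after potassium depolarization seen as dye fluorescence rise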
KCNQ1 inh – inhibitors of human KCNQ1 channel, primary screen, cell-based, thallium flux, high-throughput; CHO-K1 KCNQ1, FluxOR thallium flux fluorescence; stronger effect = higher value; Potassium voltage-gated channel subfamily KQT member 1 (Homo sapiens), P51787; AID 2642, 2010; hit rate 1.3% among 310,000; B-score at 10 µM;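 active means compounds whose thallium flux B-score, printed positive for inhibition, exceeds three library SD while starting fluorescence stays within three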;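 further: channel opened by potassium depolarization with thallium stimulus after 20 min compound exposure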
KCNK9 inh – KCNK9 potassium channel inhibitors, primary screen, HEK293 cells, thallium flux; Potassium channel subfamily K member 9 (Homo sapiens), Q9NPC2; FluxOR thallium flux fluorescence; stronger effect = lower value; B-score at 10 µM; hit rate 1.2% among 310,000; AID 488922, 2010;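 active means ratio B-score over 3 SD below the library mean, with starting fluorescence within 5 SD of its mean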;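 further: negative B-score means less thallium flux so channel inhibition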
KCC2 sec1 – KCC2 modulators in sodium-free buffer, confirmation, cell-based, HEK293 KCC2, thallium flux, secondary assay | FluoZin2 fluorescence; stronger effect = higher value | normalised thallium flux (F/F0 slope) at 10 µM | AID 1713, 2009 | shares compounds with Cl transport mod | hit rate 15% among 3,700;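 active means thallium flux slope above the same plate's solvent-only control mean plus 3 SD; inconclusive means the two replicate wells disagree; inactive means no significant difference from solvent-only control wells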
KCC2 bumet counter – thallium flux persisting under bumetanide in KCC2 cells, confirmation, counter-screen for KCC2 modulator project, cell-based, HEK293 KCC2, FluoZin2, secondary assay 3 | shares compounds with Cl transport mod | HEK293-KCC2 + bumetanide/ouabain; stronger effect = higher value | normalized thallium flux at 10 µM | hit rate 49% among 3,700;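 active means thallium entry rate above the same plate's blocked-transporter control wells by more than 3 SD; inconclusive means the two repeat wells disagree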;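 further: raw slope of fluorescence over initial fluorescence between 10 and 20 s after thallium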
KCC2 sec2 – KCC2 modulators without ouabain present, confirmation, cell-based, HEK293 KCC2, thallium flux, FluoZin2, secondary assay 2; normalized thallium flux at 10 µM; thallium flux FluoZin2 fluorescence; actives lie on both sides; F/F0 rise rate, 10–20 s post-thallium; shares compounds with Cl transport mod; AID 1715, 2009; hit rate 23% among 3,700;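 active means thallium flux slope more than 3 SD above or below the plate's solvent-only control mean, mostly below; inconclusive means the two repeat wells disagreed; inactive means no significant shift from solvent-only controls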
HEK293 Tl flux – thallium flux modulation in parental HEK cells, confirmation, counter-screen for KCC2 modulator project, cell-based, counterscreen 1. HEK293 parental cells, thallium flux FluoZin2, ouabain; baseline-ratio fluorescence slope, 10–20 s after thallium. thallium flux rate (normalised fluorescence) at 10 µM. shares compounds with Cl transport mod. hit rate 46% among 3,700. AID 1716, 2009;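 active means thallium flux rate significantly above the same plate's solvent-only control wells, beyond their mean plus 3 SD; inconclusive means the two replicate wells gave conflicting results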
KCC2 retest ouab – KCC2 inhibitors and activators, ouabain retest, confirmation, HEK-KCC2 cells; HEK293-KCC2, thallium flux FluoZin2 fluorescence; bidirectional: low = inhibitor, high = activator; raw Tl+ flux slope (below DMSO = inhibition, above = activation) at 10 µM; shares compounds with Cl transport mod; AID 1717, 2009; hit rate 48% among 3,700;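 active means thallium flux slope beyond 3 SD from same-plate DMSO control mean in most replicates, usually higher, sometimes lower; inconclusive means repeat tests gave conflicting results; inactive means no significant difference from controls in most replicates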;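 further: slope of initial-normalized fluorescence between seconds 10 and 20 after thallium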
HEK counter2 – native HEK Tl+ uptake effects, second counter-screen – HEK cells, counterscreen 2, counter-screen for KCC2 modulator project, confirmation | shares compounds with Cl transport mod | HEK293 parental, thallium flux FluoZin-2 fluorescence slope | thallium flux slope at 10 µM | hit rate 33% among 3,700 | AID 1718, 2009;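 active means thallium flux slope above the same plate's solvent-control mean plus 3 SD in both duplicate wells; inconclusive means duplicate wells that disagreed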;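 further: run without ouabain in cells lacking the KCC2 cotransporter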
Large screens that a line does not name were inactive (follow-up assays come after a bar, where shown).

Cc1ccc(OCCn2c(=O)sc3ccccc32)cc1	none
O=[N+]([O-])c1cccc(/C=N/NC2=NS(=O)(=O)c3ccccc32)c1	Cl transport mod -3.8 | KCC2 sec1 inactive | KCC2 bumet counter inconclusive | KCC2 sec2 inactive | HEK293 Tl flux inactive | KCC2 retest ouab inactive | HEK counter2 inactive
Fc1ccc(-c2noc(-c3ccc4c(c3)CCO4)n2)cc1	none
CCc1ccc(NC(=S)N2CCNC(=O)C2CC(=O)OC)cc1 (stereo not drawn)	none
S=c1nc(-c2sccc2OCc2ccc(Cl)cc2Cl)[nH][nH]1	Cl transport mod 24 | KCC2 sec1 inactive | KCC2 bumet counter 0.087 | KCC2 sec2 inactive | HEK293 Tl flux 0.023 | KCC2 retest ouab inconclusive | HEK counter2 0.013
c1ccc(OCc2nn3c(C4CCCCC4)nnc3s2)cc1	Cl transport mod -3.65 | KCC2 sec1 inactive | KCC2 bumet counter inactive | KCC2 sec2 0.0244 | HEK293 Tl flux inconclusive | KCC2 retest ouab 0.0126 | HEK counter2 inactive
COc1cccc(C(=O)C2CCCN(Cc3cccn3-c3ccccn3)C2)c1 (stereo not drawn)	none
COc1ccc(NC(=O)c2cn(C)c(=O)c3cc(OC)c(OC)cc23)c(OC)c1	none (no result: Cl transport mod)
COc1cc(OC)c(NC(=O)C(=O)CC(=O)c2ccc(C)cc2C)cc1Cl	Cl transport mod 16 | KCC2 sec1 inactive | KCC2 bumet counter 0.046 | KCC2 sec2 inactive | HEK293 Tl flux 0.019 | KCC2 retest ouab inactive | HEK counter2 0.012
CC(NC(=O)c1ccccc1F)c1ccccc1 (stereo not drawn)	none
CS(=O)(=O)N(CC(=O)N1CCCC1)c1ccc2c(c1)OCCO2	none (no result: Cl transport mod) | KCC2 sec1 inactive | KCC2 bumet counter inactive | KCC2 sec2 inactive | HEK293 Tl flux inactive | KCC2 retest ouab inactive | HEK counter2 inactive
Cc1ccc(C(=O)N(CCc2ccccc2)Cc2ccccc2)cc1S(=O)(=O)N1CCOCC1	none (no result: KCNQ1 pot, Cl transport mod, hERG protect, KCNQ1 inh, KCNK9 inh)
CC(C)OCCCNC(=O)c1ccc(CS(=O)(=O)c2cccc(C(F)(F)F)c2)o1	none (no result: Cl transport mod)
